In PMC6175367 (Journal of Clinical Pharmacology, 2018):
Structures can show the parent of a compound that is named as a salt.

Tests used:
[1] = dose of up to 200 mg, healthy nonelderly adult male subjects, CPH‐001; cited from earlier work
[2] = Plasma pharmacokinetics after multiple oral administrations of imarikiren; assay type: in vivo, human
Method in brief: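 Healthy males (nonelderly 20–45 y, elderly 65–85 y) took test compound or placebo tablets orally once daily for 7 days (80 or 160 mg). Fluids were withheld from 2 h pre-dose to 4 h post-dose. Plasma parent and metabolite were measured by HPLC‑MS/MS, with noncompartmental analysis on actual sampling times. Accumulation = 100 × AUC0‑tau day 7/day 1. Age effect: elderly−nonelderly difference in ln AUC0‑tau and Cmax, day 7, with 90%/95% CI.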

[3] = Safety evaluation: adverse events, vital signs, weight, ECG, laboratory tests; assay type: in vivo, human
[4] = tested on: PRA; settings: ≥5 mg dose, CPH‐001 study; cited from earlier work
[5] = single‐dose administration; cited from earlier work
[6] = tested on: plasma angiotensin II concentration (AII); assay: Plasma angiotensin II concentration; assay type: in vivo, human
Method in brief: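 Double-blind, placebo-controlled once-daily oral tablet dosing for 7 days in healthy Japanese men (nonelderly 20‑45 y, elderly 65‑85 y), given 30 min after starting breakfast with 200 mL water, with uniform meals. Plasma angiotensin II was measured by radioimmunoassay at 1 h predose and 1‑12 h postdose on days 1 and 7, predose on days 2‑6, and up to 71 h after the last dose.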

[7] = target: T1, plasma renin activity (PRA) (Homo sapiens, UniProt P00797); assay type: in vivo
T1 sequence (P00797 67-406): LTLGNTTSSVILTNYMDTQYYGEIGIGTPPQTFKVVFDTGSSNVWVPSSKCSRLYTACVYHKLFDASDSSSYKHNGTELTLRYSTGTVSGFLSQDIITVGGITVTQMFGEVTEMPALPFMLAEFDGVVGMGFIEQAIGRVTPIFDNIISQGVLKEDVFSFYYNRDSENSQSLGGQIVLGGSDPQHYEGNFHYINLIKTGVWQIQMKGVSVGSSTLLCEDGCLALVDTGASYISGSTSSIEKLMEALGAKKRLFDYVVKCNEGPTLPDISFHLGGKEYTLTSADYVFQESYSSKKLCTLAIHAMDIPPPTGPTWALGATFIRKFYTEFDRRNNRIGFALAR

[8] = tested on: plasma active renin concentration (PRC); assay: Plasma active renin concentration; assay type: in vivo, human
Method in brief: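 Healthy Japanese male volunteers (nonelderly 20‑45 y, elderly 65‑85 y) took test compound or placebo tablets orally once daily for 7 days, 30 min after starting breakfast with 200 mL water. Sodium-matched meals were given. Plasma active renin was measured by immunoradiometric assay at 1 h predose and 1, 2, 4, 6, 12 h postdose on days 1 and 7, 1 h predose on days 2‑6, and 23, 47, 71 h after the last dose.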

[9] = tested on: PRA; settings: aliskiren 300 mg on day 1 and days 4‐10, Japanese and white subjects; cited from earlier work
[10] = imarikiren 80 mg, day 7, Cohort 3 vs Cohort 1
[11] = imarikiren 80 mg, nonelderly, listed as imarikiren
[12] = imarikiren 160 mg, nonelderly, listed as imarikiren
[13] = imarikiren 80 mg once daily 7 days, elderly (n = 9)
[14] = imarikiren 80 mg once daily 7 days, nonelderly (n = 9)
[15] = imarikiren 80 mg, nonelderly (2 of 9 subjects)
[16] = imarikiren 160 mg once daily 7 days, nonelderly (n = 9)

COCCCCn1c(C(=O)N(CC(C)C)[C@@H]2CNC[C@H](C(=O)N3CCOCC3)C2)nc2ccccc21 [Imarikiren, Imarikiren hydrochloride]
Tolerability of single dose [1]: good tolerability | Tmax ([2]; human, plasma, oral, 160 mg, median time to reach the maximum observed plasma concentration (Tmax), nonelderly subjects, all groups (80 and 160 mg), days 1 and 7): 1 to 2 h | CL/F, mean (SD) ([2]; imarikiren 80 mg oral once daily, elderly, Day 1): 15.2 (4.6) L/hr | CL/F, mean (SD) ([2]; imarikiren 80 mg oral once daily, elderly, Day 7): 14.1 (3.4) L/hr | CL/F, mean (SD) ([2]; imarikiren 80 mg oral once daily, nonelderly, Day 1): 19.6 (3.6) L/hr | CL/F, mean (SD) ([2]; imarikiren 80 mg oral once daily, nonelderly, Day 7): 21.5 (5.6) L/hr | AUC0‐tau higher in elderly than in nonelderly subjects [2, 10]: 52% | Cmax higher in elderly than in nonelderly subjects [2, 10]: 39% | Accumulation index (AUC) percentage (100 × AUC0‐tau day 7/AUC0‐inf day 1), mean (SD) ([2]; imarikiren 80 mg, nonelderly): 94.4 (21.8) % | Accumulation index (t1/2) percentage, mean (SD) ([2]; imarikiren 80 mg, nonelderly): 116.4 (39.1) % | R(AUC), AUC accumulation factor percentage (100 × AUC0‐tau day 7/AUC0‐tau day 1), mean (SD) ([2]; imarikiren 80 mg, nonelderly): 106.4 (22.4) % | Accumulation index (AUC) percentage (100 × AUC0‐tau day 7/AUC0‐inf day 1), mean (SD) [2, 11]: 94.4% | R(AUC), AUC accumulation factor percentage (100 × AUC0‐tau day 7/AUC0‐tau day 1), mean (SD) [2, 11]: 106.4% | CL/F, mean (SD) ([2]; imarikiren 160 mg oral once daily, nonelderly, Day 1): 19.7 (5.1) L/hr | CL/F, mean (SD) ([2]; imarikiren 160 mg oral once daily, nonelderly, Day 7): 17.6 (3.3) L/hr | Accumulation index (AUC) percentage (100 × AUC0‐tau day 7/AUC0‐inf day 1), mean (SD) ([2]; imarikiren 160 mg, nonelderly): 114.2 (30.0) % | Accumulation index (t1/2) percentage, mean (SD) ([2]; imarikiren 160 mg, nonelderly): 119.7 (34.3) % | R(AUC), AUC accumulation factor percentage (100 × AUC0‐tau day 7/AUC0‐tau day 1), mean (SD) ([2]; imarikiren 160 mg, nonelderly): 123.0 (32.6) % | Accumulation index (AUC) percentage (100 × AUC0‐tau day 7/AUC0‐inf day 1), mean (SD) [2, 12]: 114.2% | R(AUC), AUC accumulation factor percentage (100 × AUC0‐tau day 7/AUC0‐tau day 1), mean (SD) [2, 12]: 123.0% | Plasma concentration reached steady state (based on trough concentration) ([2]; multiple oral administration of 80 mg and 160 mg, nonelderly): ≤ 7 days | Overall safety and tolerability ([3]; 80 or 160 mg for 7 days nonelderly, 80 mg elderly): safe and well tolerated | Intensity of TEAEs ([3]; all TEAEs, with the exception of moderate urticaria in 1 nonelderly subject (80 mg)): mild in intensity | Changes in ECG parameters ([3]; all cohorts): No obvious changes | Serious TEAEs and deaths ([3]; all cohorts, during the study): no serious TEAEs and no deaths | TEAEs reported, subjects ([3]; all nonelderly subjects who received imarikiren): 22.2% | TEAEs related to the study drug, subjects ([3]; all nonelderly subjects who received imarikiren (3 of 18 subjects)): 16.7% | Subjects with any TEAEs [3, 13]: 3 (33.3) n (%) | TEAE: Alanine aminotransferase increased [3, 13]: 1 (11.1) n (%) | TEAE: Aspartate aminotransferase increased [3, 13]: 1 (11.1) n (%) | TEAE: Blood creatinine phosphokinase increased [3, 13]: 0 n (%) | TEAE: Blood triglycerides increased [3, 13]: 0 n (%) | TEAE: Diarrhea [3, 13]: 1 (11.1) n (%) | TEAE: Eye disorders [3, 13]: 0 n (%) | TEAE: Feeling hot [3, 13]: 0 n (%) | TEAE: Gastrointestinal disorders [3, 13]: 1 (11.1) n (%) | TEAE: General disorders and administration site conditions [3, 13]: 0 n (%) | TEAE: Headache [3, 13]: 1 (11.1) n (%) | TEAE: Investigations [3, 13]: 2 (22.2) n (%) | TEAE: Nervous system disorders [3, 13]: 1 (11.1) n (%) | TEAE: Pruritus [3, 13]: 0 n (%) | TEAE: Skin and subcutaneous tissue disorders [3, 13]: 0 n (%) | TEAE: Urticaria [3, 13]: 0 n (%) | TEAE: Vision blurred [3, 13]: 0 n (%) | TEAE: White blood cell count decreased [3, 13]: 1 (11.1) n (%) | TEAE: White blood cell count increased [3, 13]: 0 n (%) | Subjects with any TEAEs [3, 14]: 2 (22.2) n (%) | TEAE: Alanine aminotransferase increased [3, 14]: 0 n (%) | TEAE: Aspartate aminotransferase increased [3, 14]: 0 n (%) | TEAE: Blood creatinine phosphokinase increased [3, 14]: 0 n (%) | TEAE: Blood triglycerides increased [3, 14]: 0 n (%) | TEAE: Diarrhea [3, 14]: 0 n (%) | TEAE: Eye disorders [3, 14]: 0 n (%) | TEAE: Feeling hot [3, 14]: 1 (11.1) n (%) | TEAE: Gastrointestinal disorders [3, 14]: 0 n (%) | TEAE: General disorders and administration site conditions [3, 14]: 1 (11.1) n (%) | TEAE: Headache [3, 14]: 0 n (%) | TEAE: Investigations [3, 14]: 1 (11.1) n (%) | TEAE: Nervous system disorders [3, 14]: 0 n (%) | TEAE: Pruritus [3, 14]: 1 (11.1) n (%) | TEAE: Skin and subcutaneous tissue disorders [3, 14]: 2 (22.2) n (%) | TEAE: Urticaria [3, 14]: 1 (11.1) n (%) | TEAE: Vision blurred [3, 14]: 0 n (%) | TEAE: White blood cell count decreased [3, 14]: 0 n (%) | TEAE: White blood cell count increased [3, 14]: 1 (11.1) n (%) | TEAEs related to the study drug, subjects ([3]; imarikiren 80 mg, elderly (2 of 9 subjects)): 22.2% | TEAEs reported, subjects ([3]; imarikiren 80 mg, elderly (3 of 9 subjects)): 33.3% | TEAEs related to the study drug, subjects [3, 15]: 22.2% | TEAEs reported, subjects [3, 15]: 22.2% | Subjects with any TEAEs [3, 16]: 2 (22.2) n (%) | TEAE: Alanine aminotransferase increased [3, 16]: 2 (22.2) n (%) | TEAE: Aspartate aminotransferase increased [3, 16]: 0 n (%) | TEAE: Blood creatinine phosphokinase increased [3, 16]: 0 n (%) | TEAE: Blood triglycerides increased [3, 16]: 0 n (%) | TEAE: Diarrhea [3, 16]: 0 n (%) | TEAE: Eye disorders [3, 16]: 0 n (%) | TEAE: Feeling hot [3, 16]: 0 n (%) | TEAE: Gastrointestinal disorders [3, 16]: 0 n (%) | TEAE: General disorders and administration site conditions [3, 16]: 0 n (%) | TEAE: Headache [3, 16]: 0 n (%) | TEAE: Investigations [3, 16]: 2 (22.2) n (%) | TEAE: Nervous system disorders [3, 16]: 0 n (%) | TEAE: Pruritus [3, 16]: 0 n (%) | TEAE: Skin and subcutaneous tissue disorders [3, 16]: 0 n (%) | TEAE: Urticaria [3, 16]: 0 n (%) | TEAE: Vision blurred [3, 16]: 0 n (%) | TEAE: White blood cell count decreased [3, 16]: 0 n (%) | TEAE: White blood cell count increased [3, 16]: 0 n (%) | TEAEs related to the study drug, subjects ([3]; imarikiren 160 mg, nonelderly (1 of 9 subjects)): 11.1% | TEAEs reported, subjects ([3]; imarikiren 160 mg, nonelderly (2 of 9 subjects)): 22.2% | Change in mean blood pressure ([3]; imarikiren groups, day 7 compared with baseline): decrease in mean blood pressure | Inhibition of PRA after single oral administration [4]: completely inhibited PRA | Food effect on the PK [5]: minimal effect | Change from baseline in AII ([6]; 80 mg, elderly, any time): no changes from baseline | Change from baseline in AII ([6]; 160 mg, nonelderly, days 1 through 7): decreased from baseline | Time after the last administration for which inhibition of PRA was maintained ([7]; 80 mg (nonelderly and elderly) and 160 mg (nonelderly), once daily for 7 days): at least 71 hours | PRA inhibition with multiple dosing ([7]; for 7 days, sustained for nearly 3 days after the last administration): complete inhibition | Change from baseline in PRC, mean (SD) ([8]; imarikiren 80 mg oral once daily, elderly, Day 2 (–1 hr)): 78.3 (72.3) pg/mL | Change from baseline in PRC, mean (SD) ([8]; imarikiren 80 mg oral once daily, elderly, Day 7 (23 hrs)): 154.4 (168.0) pg/mL | Change from baseline in PRC, mean (SD) ([8]; imarikiren 80 mg oral once daily, nonelderly, Day 2 (–1 hr)): 169.3 (140.9) pg/mL | Change from baseline in PRC, mean (SD) ([8]; imarikiren 80 mg oral once daily, nonelderly, Day 7 (23 hrs)): 247.1 (130.1) pg/mL | Change from baseline in PRC, mean (SD) ([8]; imarikiren 160 mg oral once daily, nonelderly, Day 2 (–1 hr)): 129.5 (106.8) pg/mL | Change from baseline in PRC, mean (SD) ([8]; imarikiren 160 mg oral once daily, nonelderly, Day 7 (23 hrs)): 487.3 (264.9) pg/mL

COCCCOc1cc(C[C@@H](C[C@H](N)[C@@H](O)C[C@H](C(=O)NCC(C)(C)C(N)=O)C(C)C)C(C)C)ccc1OC [aliskiren]
PRA inhibition at steady state [9]: incomplete PRA inhibition
